{"data": "Published values from different studies", "target": "Leukocyte tyrosine kinase receptor (LTK, Homo sapiens, UniProt P29376)", "note": "Lines come from different studies, so protocols differ."}
{"Structure (SMILES)": "CSc1cccnc1N1CCN(Cc2nc3ccccc3[nH]2)CC1", "observed": "cell-free assay", "technique": "competition with immobilised ligand", "tested at": "1 µM", "remaining binding": "89%"}
{"Structure (SMILES)": "CC1CCCN1c1nccc(-c2cnn3ncccc23)n1 (stereo not shown)", "observed": "binding", "tested at": "1 µM", "remaining binding": "100%"}
{"Structure (SMILES)": "COc1ccc2cc(OCC3(C(=O)O)CN(C(=O)c4ccc(F)cc4)C3)ccc2c1", "observed": "cell-free assay", "technique": "competition with immobilised ligand", "tested at": "1 µM", "remaining binding": "100%"}
{"Structure (SMILES)": "F[C@@H]1CCN(c2nccc(-c3cnn4ncccc34)n2)C1", "observed": "binding", "tested at": "1 µM", "remaining binding": "92%"}
{"Structure (SMILES)": "O=C1CCc2cc(Nc3cc(OC4CCOCC4)c([N+](=O)[O-])cc3Cl)ccc2N1", "observed": "cell-free assay", "technique": "competition with immobilised ligand", "tested at": "1 µM", "remaining binding": "100%"}
{"Structure (SMILES)": "Nc1ncc2c(n1)-c1c([nH]c3ccc(C#CC4CC4)cc13)CCCC2", "observed": "binding", "technique": "competition with immobilised ligand", "tested at": "1 µM", "remaining binding": "100%"}
{"Structure (SMILES)": "O=C(NS(=O)(=O)c1ccc(NCC2CCOCC2)c([N+](=O)[O-])c1)c1ccc(N2CCN(Cc3ccc(C(F)(F)F)cc3-c3ccc(Cl)cc3)CC2)cc1Oc1cnc2[nH]ccc2c1", "observed": "cell-free assay", "technique": "competition with immobilised ligand", "tested at": "1 µM", "remaining binding": "100%"}
{"Structure (SMILES)": "c1cnn2ncc(-c3ccnc(N4CCC45COC5)n3)c2c1", "observed": "binding", "tested at": "1 µM", "remaining binding": "98%"}
{"Structure (SMILES)": "O=C(NCCCN1CCOCC1)c1ccc(Nc2ncc(Cl)c(-c3ccc(Cl)s3)n2)cc1", "observed": "binding", "technique": "competition with immobilised ligand", "tested at": "1 µM", "remaining binding": "100%"}
{"Structure (SMILES)": "CN([C@@H]1CCc2c(CC(=O)O)c3cc(S(C)(=O)=O)ccc3n2C1)S(=O)(=O)c1ccc(F)cc1", "observed": "cell-free assay", "technique": "competition with immobilised ligand", "tested at": "1 µM", "remaining binding": "100%"}
{"Structure (SMILES)": "CCN1CCN(Cc2ccc(C(=O)Nc3ccc(C)c(Oc4ccc5c(c4)CC(=O)N5)c3)cc2C(F)(F)F)CC1", "observed": "binding", "technique": "competition with immobilised ligand", "tested at": "1 µM", "remaining binding": "100%"}
{"Structure (SMILES)": "CNC(=O)[C@@H]1CC[C@@H](n2c(-c3ccc4cnccc4c3)nc3ccc(C(=O)NCc4cccc(C(N)=O)c4)cc32)C1", "observed": "binding", "technique": "competition with immobilised ligand", "tested at": "1 µM", "remaining binding": "89%"}
{"Structure (SMILES)": "N[C@H]1CCN(c2nccc(-c3cnn4ncccc34)n2)C1", "observed": "binding", "tested at": "1 µM", "remaining binding": "100%"}
{"Structure (SMILES)": "O=C(Nc1c[nH]nc1C(=O)NC1CCNCC1)c1cc(F)cc(F)c1", "observed": "binding", "technique": "competition with immobilised ligand", "tested at": "1 µM", "remaining binding": "74%"}
{"Structure (SMILES)": "CN(CCCC(F)(F)F)c1nccc(-c2cnn3ncccc23)n1", "observed": "binding", "tested at": "1 µM", "remaining binding": "96%"}
{"Structure (SMILES)": "c1cncc(-c2cccc(Nc3nccc(NC4CCCCC4)n3)c2)c1", "observed": "binding", "technique": "competition with immobilised ligand", "tested at": "10 µM", "remaining binding": "68%"}
{"Structure (SMILES)": "O=C(c1ccc(Nc2nccc(-c3cc4ccccc4s3)n2)cc1)N1CCC(N2CCCC2)CC1", "observed": "binding", "technique": "competition with immobilised ligand", "tested at": "1 µM", "remaining binding": "100%"}
{"Structure (SMILES)": "CCCOc1ccc([C@@H]2[C@@H](C(=O)O)[C@H](c3ccc4c(c3)OCO4)CN2CC(=O)Nc2c(CC)cccc2CC)cc1", "observed": "cell-free assay", "technique": "competition with immobilised ligand", "tested at": "1 µM", "remaining binding": "100%"}
{"Structure (SMILES)": "C[C@H]1CCN(c2nccc(-c3cnn4ncccc34)n2)C1", "observed": "binding", "tested at": "1 µM", "remaining binding": "91%"}
{"Structure (SMILES)": "Cc1cc(-c2cc(C(F)(F)F)ccc2O[C@H]2C[C@@]2(CNS(=O)(=O)c2ccc([N+](=O)[O-])cc2)c2ccc(F)cc2F)[nH]n1", "observed": "cell-free assay", "technique": "competition with immobilised ligand", "tested at": "0.3 µM", "remaining binding": "6.9%"}
{"Structure (SMILES)": "COc1ccc2c(c1)O[C@H](c1ccc(OC)c(OC)c1)C[C@@H]2NC(=O)C1(c2ccc3c(c2)OC(F)(F)O3)CC1", "observed": "cell-free assay", "technique": "competition with immobilised ligand", "tested at": "1 µM", "remaining binding": "100%"}
{"Structure (SMILES)": "Cc1cnc(Nc2ccc(C(=O)N3CCC(N4CCCC4)CC3)cc2)nc1-c1cc2ccccc2s1", "observed": "binding", "technique": "competition with immobilised ligand", "tested at": "1 µM", "remaining binding": "85%"}
